Reference: ChEMBL document CHEMBL5653606 (J Pharmacol Exp Ther, 2011)
Calls of active or inactive are those of the source.

Legend:
[1] = molecular target: T1, Fatty-acid amide hydrolase 1 (Rattus norvegicus, UniProt P97612); experiment: Inhibition of rat FAAH assessed as kinact/Ki ratio incubated for 15 min in presence of glutamate dehydrogenase by 384-well format microplate reader assay
T1 sequence (P97612 whole entry): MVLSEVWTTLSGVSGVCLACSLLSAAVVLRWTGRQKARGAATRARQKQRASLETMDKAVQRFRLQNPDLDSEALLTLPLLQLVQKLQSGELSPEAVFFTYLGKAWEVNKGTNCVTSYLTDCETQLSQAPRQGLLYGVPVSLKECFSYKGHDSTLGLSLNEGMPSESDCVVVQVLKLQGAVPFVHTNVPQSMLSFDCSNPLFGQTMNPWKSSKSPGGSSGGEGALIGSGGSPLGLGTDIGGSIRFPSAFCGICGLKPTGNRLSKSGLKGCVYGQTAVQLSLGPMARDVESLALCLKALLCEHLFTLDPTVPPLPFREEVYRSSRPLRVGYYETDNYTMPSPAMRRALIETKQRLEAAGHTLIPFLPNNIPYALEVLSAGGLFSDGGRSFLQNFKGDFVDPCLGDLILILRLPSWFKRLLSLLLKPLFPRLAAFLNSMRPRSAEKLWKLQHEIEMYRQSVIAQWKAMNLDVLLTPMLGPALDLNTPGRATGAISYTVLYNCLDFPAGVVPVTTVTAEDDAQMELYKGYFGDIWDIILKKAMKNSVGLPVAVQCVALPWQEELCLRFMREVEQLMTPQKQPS

[2] = Oral bioavailability in dog; format: ADME, organism-based, Canis lupus familiaris; conditions: in vivo
[3] = Brain concentration in rat at 1 mg/kg, po administered for 4 hrs by LC/MS analysis; format: ADME, organism-based; conditions: read-out: Ct
Procedure, shortened: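 Rats dosed orally at 1 mg/kg. Plasma and brain concentrations measured at 1, 2, 4, 8 and 24 h.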

[4] = molecular target: T2, Fatty-acid amide hydrolase 1 (Rattus norvegicus) (UniProt P97612); experiment: In vivo inhibition of FAAH in CFA induced Sprague-Dawley rat plasma at 1 mg/kg, po measured for 1 to 24 hrs; format: functional, organism-based; conditions: time 1-24 hrs
T2 sequence (whole entry): T1 sequence (P97612 whole entry)

[5] = molecular target: T2, Fatty-acid amide hydrolase 1 (Rattus norvegicus); experiment: In vivo inhibition of FAAH in CFA induced Sprague-Dawley rat plasma assessed as elevation of PEA level at 1 mg/kg, po measured for 1 to 24 hrs; format: functional, organism-based; conditions: time 1-24 hrs
[6] = molecular target: T2, Fatty-acid amide hydrolase 1 (Rattus norvegicus); experiment: In vivo inhibition of FAAH in CFA induced Sprague-Dawley rat plasma assessed as elevation of OEA level at 1 mg/kg, po measured for 1 to 24 hrs; format: functional, organism-based; conditions: time 1-24 hrs
Rattus norvegicus [7] = experiment: Antihyperalgesic activity in CFA induced Sprague-Dawley rat assessed as partial reduction of mechanical allodynia at 3 mg/kg, po in presence of CB1 antagonist SR141716 by von frey test; format: functional, organism-based
Procedure, shortened: (§1)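 Male Sprague-Dawley rats (200–250 g) given 150 μl CFA (1 mg/ml in mineral oil) intraplantar in the hind paw. Mechanical paw withdrawal thresholds read with Von Frey hairs on day 5 postinjection. Dosed orally as nanocrystalline suspension in 2% polyvinylpyrrolidone/0.15% SDS in water, 10 ml/kg. PWTs taken 4 h postdose for dose-response, or at 1, 2, 4, 8, 24 h for time course.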

Rattus norvegicus [8] = experiment: Antihyperalgesic activity in CFA induced Sprague-Dawley rat assessed as partial reduction of mechanical allodynia at 3 mg/kg, po in presence of CB2 antagonist SR144528 by von frey test; format: functional, organism-based; procedure, shortened: as §1
Rattus norvegicus [9] = experiment: Antihyperalgesic activity in MIA induced Sprague-Dawley rat assessed as increased joint compression thresholds at 3 mg/kg, po administered once daily for 3 consecutive days and measured after 2 to 4 hrs; format: functional, organism-based; conditions: time 3.0 day
Procedure, shortened: (§2)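 Male Sprague-Dawley rats (220–270 g), isoflurane-anesthetized, given 2 mg MIA in 0.9% saline (50 μl) intra-articular into the knee. From day 14, oral dosing at 10 ml/kg once daily for 3 days in 4% 2-hydroxypropyl-β-cyclodextrin/1% ethanol in 0.01 M HCl. Celecoxib 30 mg/kg in 0.5% methylcellulose twice daily. Joint compression threshold by digital Randall-Selitto at 2 and 4 h postdose on days 1 and 3; n = 10/group.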

Rattus norvegicus [10] = experiment: Antihyperalgesic activity in MIA induced Sprague-Dawley rat assessed as reduction in mechanical allodynia at 3 mg/kg, po administered for 1 day and measured after 2 to 4 hrs; format: functional, organism-based; procedure, shortened: as §2
Rattus norvegicus [11] = experiment: Antihyperalgesic activity in MIA induced Sprague-Dawley rat assessed as effect on pain behaviour in contralateral knee joint at 0.3 to 3 mg/kg, po administered once daily for 3 consecutive days; format: functional, organism-based; conditions: dose 0.3-3 mg/kg, time 3.0 day; procedure, shortened: as §2
Rattus norvegicus [12] = experiment: Antihyperalgesic activity in MIA induced Sprague-Dawley rat assessed as increased joint compression thresholds at 0.3 to 3 mg/kg, po administered for 1 day and measured after 2 to 4 hrs; format: functional, organism-based; conditions: dose 0.3-3 mg/kg; procedure, shortened: as §2
Mus musculus = experiment: Antinociceptive activity in C57BL6/J mouse assessed as effect in catalepsy at 1 to 10 mg/kg, po administered for 4 hrs; format: functional, organism-based; conditions: dose 1-10 mg/kg
Procedure, shortened: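 Male C57BL/6J mice, 7 weeks old, n = 8/group, dosed orally at 1 or 10 mg/kg in PEG 300 (4 ml/kg). Tetrad tested 4 h postdose: locomotor activity, tail-immersion thermal nociception, catalepsy (assessed 60 s), body temperature. Means ± S.E.M. versus vehicle.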

- IC50 [1]: 26.7 nM
- bioavailability [2]: 58%
- concentration at 4 h [3]: 870 nM
- inhibition [4]: Active
- inhibition [5]: Active
- inhibition [6]: Active
SMILES: O=C(Nc1cccnn1)N1CCC(=Cc2cccc(Oc3ccc(C(F)(F)F)cn3)c2)CC1
- Activity (Rattus norvegicus [7]): Active
- Activity (Rattus norvegicus [8]): Active
- Activity (Rattus norvegicus [9]): Active
- Activity (Rattus norvegicus [10]): Active
- Activity (Rattus norvegicus [11]): inactive
- Activity (Rattus norvegicus [12]): Active
- Activity (Mus musculus): Non-Toxic
